FN deposition inh: fibronectin deposition inhibition; AH1F fibroblasts, Alexa488-fibronectin deposition fluorescence, overnight; hit rate 0.086% among 350,000; inhibition, % at 12.6 µM;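 active = mean inhibition across replicates of 30% or more, regardless of how many single replicates reach that level; inconclusive = mean under 30% yet at least half of replicates reach 30%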;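 also: positive control wells lacked labelled fibronectin entirely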
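Material: AH1F fibroblast monolayer depositing Alexa488-labelled fibronectin into matrix / Amount: 10000 AH1F cells per well / Signal: fluorescence 485/525 nm / Medium: DMEM, 2% serum / Compound: single dose, pinned / Incubation: 1 h cell adhesion before compound, then overnight fibronectin incubation / Reagent: Alexa488-FN, 24 nM final / Read-out: inhibition of fibronectin deposition signal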
PglD DTNB: blocks C. jejuni PglD acetyltransferase activity. purified PglD enzyme, DTNB colorimetric CoA detection. inhibition, % at 12.5 µM. hit rate 0.098% among 360,000. AID 602405; in the data active = inhibition above about 16%, passing the limit was not always enough; inconclusive = no clear call, values can overlap the other calls
PfHsp90 yeast 2: growth inhibition of yeast expressing Plasmodium Hsp90; hit rate 0.32% among 310,000; inhibition, % at 9.4 µM; AID 504621; S. cerevisiae expressing PfHsp90, BacTiter-Glo ATP, 48 h; yeast lacking PDR1 and PDR3 efflux regulators;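 active = every replicate shows inhibition above about 80%, whatever the replicate mean, limit read from the data; inconclusive = mean inhibition reaches the set limit but some replicate falls short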;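 also: 0% = DMSO neutral controls and 100% = 20 µM radicicol positive controls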
Rtt109 HAT inh: inhibitors of Candida albicans Rtt109/Vps75 histone acetyltransferase; Q5AAJ8; purified Rtt109/Vps75, ThioGlo CoA-SH fluorescence, 4 h; inhibition, % at 34.9 µM; hit rate 0.16% among 330,000;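 active = inhibition of at least 50% in every replicate; inconclusive = best replicate reaches 50% inhibition but some replicates fall short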
Target sequence (Q5AAJ8 whole entry, looked up): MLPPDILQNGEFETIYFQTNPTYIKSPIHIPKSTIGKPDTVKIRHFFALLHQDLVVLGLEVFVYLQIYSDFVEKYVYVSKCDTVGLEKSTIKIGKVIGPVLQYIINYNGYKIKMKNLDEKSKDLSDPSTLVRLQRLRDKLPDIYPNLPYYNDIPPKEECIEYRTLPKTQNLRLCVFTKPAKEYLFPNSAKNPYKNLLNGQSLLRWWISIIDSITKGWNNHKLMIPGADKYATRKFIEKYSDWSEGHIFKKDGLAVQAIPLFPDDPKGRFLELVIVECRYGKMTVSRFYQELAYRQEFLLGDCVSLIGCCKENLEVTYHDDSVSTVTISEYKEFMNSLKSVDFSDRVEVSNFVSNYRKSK
CSC inhib: cancer stem cell inhibition | cancer stem cell-like cells viability, luminescence | inhibition, % at 7.5 µM | AID 2717 | hit rate 1.1% among 300,000; in the data active = inhibition above about 75%; inconclusive = no clear call, values can overlap the other calls; tested in HMLE shEcad cells
SKKanGAS inh: inhibitors of SKKanGAS S. pyogenes growth in kanamycin (SK-promoter or general growth effect); BacTiter-Glo, 6 h; inhibition, % at 7.5 µM; hit rate 1.3% among 300,000; AID 1662;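 active = mean replicate score, as percent of positive control median, at least 50; inconclusive = mean below 50 but one replicate at or above 50; inactive = mean and every replicate below 50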;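 also: strain carries kanamycin resistance gene driven by streptokinase promoter and grows in 40 µg/ml kanamycin; loss of luminescence reflects streptokinase promoter inhibition or plain growth inhibition; 0% = median of DMSO wells and 100% = positive control at its reference dose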
* marks the source's active call; other numbers are inactive results; ? = inconclusive; . = no result given. The list is not random: actives were taken first. Their share in the collection is about 1.7%.

SMILES	FN deposition inh	PglD DTNB	PfHsp90 yeast 2	Rtt109 HAT inh	CSC inhib	SKKanGAS inh
C[C@@H]1CN([C@H](C)CO)C(=O)c2cc(NS(=O)(=O)c3cn(C)cn3)ccc2O[C@@H]1CN(C)C(=O)NC1CCCCC1	-3	1	.	.	.	.
Cc1ccc(NC(=O)COC(=O)c2cc(Cl)ccc2[N+](=O)[O-])c(C)c1	30*	.	8	-12	-9	10
O=C(C[C@@H]1C=C[C@H](NC(=O)c2cnccn2)[C@@H](CO)O1)NCc1ccccc1F	-6	-1	.	.	.	.
COc1ccc(-c2sc3ccc(N4CCOCC4)cc3c2C#Cc2ccsc2)cc1	-2	10	5	-2	70	.
C/C(CC(=O)Nc1ccc(Cl)c(C(F)(F)F)c1)=N\NC(=O)c1ccccc1O	23	.	0	-4	-12	104*
CO[C@@H]1CN(C)C(=O)c2cc(NC(=O)CC(F)(F)F)ccc2OC[C@H](C)N(C(C)=O)C[C@H]1C	8	.	.	.	.	.
Cc1oc(C(C)(C)C)cc1C(=O)N1CCN(C(c2ccccc2)c2ccccc2)CC1	-9	.	-37	0	49	63*
CC(=O)N1c2ccc3ccccc3c2C2C=CCC2C1c1ccc(Br)cc1 (stereo not drawn)	.	.	.	.	16	.
CO[C@@H]1CN(C)C(=O)c2ccc(NC(=O)C3CCCCC3)cc2OC[C@@H](C)N(C)C[C@H]1C	-10	.	.	.	.	.
CCCC(=O)Nc1ccc2c(c1)C(=O)N(C)C[C@H](OC)[C@H](C)CN(C(=O)CC1CC1)[C@@H](C)CO2	-10	5	.	.	.	.
CNC[C@H]1Oc2ccc(N)cc2C(=O)N(C)C[C@H]1C	8	.	.	.	.	.
CO/N=C/NC(=O)NOCc1ncc(C(F)(F)F)cc1Cl	.	-5	15	0	5	-5
O=C(CC(Nc1ccccc1Cl)C(=O)O)c1ccccc1 (stereo not drawn)	4	.	2	0	-10	12
C/C(=N\N=C(/N)SC1CC(=O)N(c2ccc(Cl)cc2)C1=O)c1cccs1 (stereo not drawn)	-7	-6	13	16	26	26
Cc1cccc(S(=O)(=O)N2C[C@H]3[C@@H](c4ccccc42)[C@H](CO)N3C(=O)CC2CC2)c1	.	-4	.	.	.	.
O=C(C=P(c1ccccc1)(c1ccccc1)c1ccccc1)c1ccccc1-c1ccccc1C(=O)C=P(c1ccccc1)(c1ccccc1)c1ccccc1	8	.	145*	8	.	.
CCOC(=O)c1cnc(-n2nc(C)cc2C)nc1NC	4	5	.	.	-14	?
Cc1ccc2nc(/C(C#N)=C\c3ccc([N+](=O)[O-])o3)[nH]c2c1	.	-3	105*	5	3	89*
COc1cccc(/C=C2\Sc3ccc(C(=O)NCc4cccnc4)cc3N(C)C2=O)c1	18	.	-13	4	52	38
Cn1cccc1-c1cc(C(=O)N/N=C/c2cc(Br)ccc2O)[nH]n1	12	1	8	8	.	90*
Cc1nc2c3cc(F)ccc3n(Cc3ccccc3)c2s1	.	1	26	-2	118*	9
C[C@@H]1CN([C@@H](C)CO)C(=O)c2cccc(NS(=O)(=O)c3ccc(Cl)cc3)c2O[C@H]1CN(C)C(=O)Nc1ccc(C(F)(F)F)cc1	.	3	.	.	.	.
Cc1nnc(SCC2=C(C(=O)O)N3C(=O)C(NC(=O)COc4ccccc4)C3SC2)s1 (stereo not drawn)	-2	2	9	1	.	.
CCCCCCCCCC(=O)NNC(=O)c1c(O)c2ccccc2n(CC)c1=O	1	0	3	-3	19	30
O=C(Nc1ccc2c(c1)[C@H]1C[C@H](CC(=O)N3CCCCC3)O[C@@H](CO)[C@H]1O2)c1cccnc1	-11	2	.	.	.	.
SMILES	FN deposition inh	PglD DTNB	PfHsp90 yeast 2	Rtt109 HAT inh	CSC inhib	SKKanGAS inh
CC(NC(=O)COC(=O)c1cc(NS(=O)(=O)c2ccc(Cl)c([N+](=O)[O-])c2)ccc1O)C1CC2CCC1C2 (stereo not drawn)	1	-2	4	0	108*	15
COc1cc(/C=N/NC(=O)c2c(-c3c(Cl)cccc3Cl)noc2C)ccc1OCC(N)=O	-4	-4	17	4	.	-6
CC(=O)OCCCNc1cc(Sc2ccc(Cl)cc2)c2nonc2c1[N+](=O)[O-]	1	.	7	10	81*	-2
Cc1ccc2nc(N3C(=O)C(O)=C(C(=O)c4ccco4)C3c3cccs3)sc2c1 (stereo not drawn)	.	.	.	16	34	52*
CC(C)(C)c1ccc(C(=O)Nc2ccc(F)cc2)s1	-1	.	9	4	28	53*
CC(C)NC(=O)N1C[C@@H]2[C@H](c3ccccc31)[C@@H](CO)N2C(=O)Nc1ccccc1	.	2	.	.	.	.
Cc1ccc2cc(C3C(C#N)=C(N)Oc4c3ccc3cccnc43)c(=O)[nH]c2c1 (stereo not drawn)	.	-6	9	-2	70	7
CC1(C)COCN1S(=O)(=O)c1ccc(C(=O)Nc2nnc(-c3ccc(Cl)s3)o2)cc1	.	.	.	.	44	101*
COc1cccc(S(=O)(=O)N[C@H]2C=C[C@H](CC(=O)NC3CCC3)O[C@@H]2CO)c1	-1	1	.	.	.	.
Cc1noc(C)c1S(=O)(=O)N(C)C[C@H]1Oc2ccc(NC(=O)C3CC3)cc2CC(=O)N([C@@H](C)CO)C[C@H]1C	.	0	.	.	.	.
Cc1ccc2c(CN(C)Cc3ccc(Cl)cc3)cc(=O)oc2c1	-6	4	8	-2	-3	17
CC(=O)NC(C)c1cc(F)c2cccnc2c1O (stereo not drawn)	-3	1	.	-2	-4	.
COc1ccc(CN(C)C[C@H]2OCCCC[C@@H](C)Oc3ccc(N(C)C)cc3C(=O)N([C@@H](C)CO)C[C@@H]2C)cc1	.	2	.	.	.	.
CSc1nc2cc(Oc3cccc(Cl)c3Cl)c(Cl)cc2[nH]1	17	-5	109*	5	103*	96*
O=C(Nc1nc2ccc(SC(F)F)cc2s1)c1ccc(NS(=O)(=O)c2ccc(F)c(F)c2)cc1	-7	1	-112	-4	79*	114*
C[C@@H]1CN([C@@H](C)CO)C(=O)c2cc(-c3cccnc3)cnc2O[C@@H]1CN(C)Cc1ccc(-c2ccccc2)cc1	.	-10	.	.	.	.
NS(=O)(=O)c1ccc(N/N=C/c2cn(-c3ccccc3)nc2-c2ccccc2)c([N+](=O)[O-])c1	-1	3	14	-8	140*	11
CCN1C(=O)/C(=C\c2ccncc2)SC1=Nc1ccc(C)c(C)c1	4	-3	-27	-3	84*	13
Cc1ccccc1C(=O)Oc1ccc(Sc2ccc(O)cc2)cc1	5	-1	.	3	25	96*

Source: PubChem BioAssay (Broad Institute)
